≈ marks a conversion by molar mass, not a printed value.
Tests used:
[1] = system: Rattus norvegicus; assay: Antihypertensive activity in conscious spontaneously hypertensive rats 10 hr following 50 mg/kg p.o.; No significant reduction.; type: functional; conditions: route oral
[2] = system: Rattus norvegicus; assay: Antihypertensive activity rating in conscious SHR after 18 hr post dose at 50 mg/kg (po); 0=No significant reduction; type: functional
[3] = system: Rattus norvegicus; assay: Antihypertensive activity in conscious spontaneously hypertensive rats 2 hr following 50 mg/kg p.o.; No significant reduction.; type: functional; conditions: route oral
[4] = system: Rattus norvegicus; assay: Antihypertensive activity rating in conscious SHR after 24 hr post dose at 10 mg/kg (po); 0=no significant reduction; type: functional
[5] = species on record: Rattus norvegicus; assay: Maximum percent decrease in blood pressure in SHR ( hour post dose in parentheses); type: functional
[6] = system: Rattus norvegicus; assay: Antihypertensive activity rating in conscious SHR after 10 hr post dose at 10 mg/kg (po); Range 10-20%; type: functional
[7] = system: Rattus norvegicus; assay: Antihypertensive activity rating in conscious SHR after 10 hr post dose at 50 mg/kg (po); type: functional
[8] = system: Rattus norvegicus; assay: Antihypertensive activity rating in conscious SHR after 18 hr post dose at 50 mg/kg (po); type: functional
[9] = system: Rattus norvegicus; assay: Antihypertensive activity rating in conscious SHR after 2 hr post dose at 10 mg/kg (po); Range 10-20%; type: functional
[10] = system: Rattus norvegicus; assay: Antihypertensive activity rating in conscious SHR after 2 hr post dose at 50 mg/kg (po); type: functional
[11] = Solubility, determined in 0.1 N HCl; type: physicochemical; conditions: read-out: S
In short: (§1)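 Dissolved compound was quantified by UV absorption. For the pH 7 value, the acidic solution was brought to pH 7 to give the unprotonated base, the precipitate was removed, and the supernatant was assayed again by UV.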

[12] = Solubility, determined in phosphate buffer at pH 7; type: physicochemical; in short: as §1
[13] = pKa value, measured in 67% of DMF; type: physicochemical; conditions: 67% DMF
In short: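 Dissociation constants were found by potentiometric titration in 67% N,N-dimethylformamide/water.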

[14] = Half-life measured in 1:1 ratio of MeOH and phosphate buffer at pH 7; 15-17; type: ADME; conditions: 1:1 MeOH / phosphate buffer
In short: (§2)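 Hydrolytic stability was tested at room temperature on solutions of ca. 0.001-0.002%. Media were 0.1 N HCl (pH ~1.5), 50% MeOH/pH 7 phosphate buffer (pH ~8.0), and 50% MeOH/0.05 N aqueous NaOH (pH ~12.2). Changes in the UV spectrum were followed over 2 weeks.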

[15] = Half-life measured in 0.1 N HCl; Stable; type: ADME; conditions: buffer; in short: as §2
[16] = Half-life measured in 1:1 ratio of MeOH and 0.1 N NaOH; type: ADME; conditions: 1:1 MeOH / 0.1 N NaOH; in short: as §2
[17] = system: Rattus norvegicus; assay: Antihypertensive activity rating in conscious SHR after 2 hr post dose at 50 mg/kg (po); Range 10-20%; type: functional
[18] = system: Rattus norvegicus; assay: Antihypertensive activity rating in conscious SHR after 24 h post dose at 50 mg/kg (po); Range 20-30%; type: functional
[19] = system: Rattus norvegicus; assay: Antihypertensive activity rating in conscious SHR after 24-72 hr post dose at 10 mg/kg (po); Range 10-20%; type: functional
[20] = system: Rattus norvegicus; assay: Antihypertensive activity rating in conscious SHR after 10 hr post dose at 50 mg/kg (po); Range 20-30%; type: functional
[21] = system: Rattus norvegicus; assay: Antihypertensive activity rating in conscious SHR after 2 hr post dose at 10 mg/kg (po); 0=No significant reduction; type: functional
[22] = pKa value, measured in 67% DMF/water
[23] = system: Rattus norvegicus; assay: Antihypertensive activity rating in conscious SHR after 10 h post dose at 10 mg/kg (po); 0=No significant reduction; type: functional
[24] = Half-life measured in 1:1 ratio of MeOH and phosphate buffer at pH 7; Stable; type: ADME; in short: as §2
[25] = system: Rattus norvegicus; assay: Antihypertensive activity rating in conscious SHR after 24 hr post dose at 50 mg/kg (po); type: functional
[26] = Half-life measured in 0.1 N HCl (*-<5% change after 14 days at 25 degrees C; Stable; type: ADME; conditions: buffer, 336 h; in short: as §2
[27] = system: Rattus norvegicus; assay: Antihypertensive activity in conscious spontaneously hypertensive rats 10 hr following 50 mg/kg p.o.; Range 10-20%.; type: functional; conditions: route oral
[28] = system: Rattus norvegicus; assay: Antihypertensive activity rating in conscious SHR after 18 hr post dose at 50 mg/kg (po); Range 10-20%; type: functional

SMILES	Activity rating [3] [%]	Decrease [5] [%]	Activity rating [6] [%]	Activity rating [7] [%]	solubility [11] [µg/mL]	solubility [12] [µg/mL]	Activity rating [17] [%]	Activity rating [19] [%]	Activity rating [21] [%]	other results
Cc1ncc2cc(-c3c(Cl)cccc3Cl)c(NC(=O)NC(C)(C)C)nc2n1	0	–	–	–	–	–	–	–	–	Activity rating [1]: 0%; Activity rating [2]: 0%
CCC(=O)Nc1nc2nc(C)ncc2cc1-c1c(Cl)cccc1Cl	–	35	10	>30	–	–	–	–	–	Activity rating [4]: 0; Activity rating [8]: >30%; Activity rating [9]: 10%; Activity rating [10]: >30%
Cc1ncc2cc(-c3c(Cl)cccc3Cl)c(NC(=O)c3ccco3)nc2n1	–	27	10	–	6600 (≈ 16.5 mM)	220 (≈ 0.551 mM)	10	10	0	pKa [13]: 4.3; half-life [14]: 360 h; T1/2 [15]: Stable; half-life [16]: 4 h; Activity rating [18]: 20%; Activity rating [20]: 20%; pKa [22]: 10.7
Cc1ncc2cc(-c3c(Cl)cccc3Cl)c(NC(=O)c3ccc([N+](=O)[O-])cc3)nc2n1	–	–	–	–	–	–	–	–	0	Activity rating [23]: 0%
Cc1ncc2cc(-c3c(Cl)cccc3Cl)c(N)nc2n1	–	32	10	>30	4850 (≈ 15.9 mM)	7 (≈ 0.0229 mM)	10	10	–	T1/2 [24]: Stable; Activity rating [25]: >30%; T1/2 [26]: Stable
Cc1ncc2cc(-c3c(Cl)cccc3Cl)c(O)nc2n1	0	10	–	–	–	–	–	–	–	Activity rating [27]: 10%; Activity rating [28]: 10%

— ChEMBL document CHEMBL1122346, “Antihypertensive activity of 6-arylpyrido[2,3-d]pyrimidin-7-amine derivatives. 2. 7-Acyl amide analogues” (J Med Chem, 1983)
